Screening results: PubChem BioAssay, several laboratories
UPR XBP1 act – activators of adaptive arm of unfolded protein response (XBP1); CHO-XBP1 luciferase reporter, IRE1-XBP1 UPR activation, luminescence; percent of tunicamycin response, DMSO as zero; activation, % at 20 µM; 330,000 tested, 0.33% active; AID 463104;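 active means versus positive control, 20 µM dose yields 30% or more activation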;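 further: 100% = tunicamycin at 10 µg/mL and 0% = DMSO only wells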
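assay system = CHO-XBP1 luciferase reporter cells | amount = 1000 cells/well | buffer or medium = F12 plus 10% FBS | compound dosing = single point, 20 µM final compound, 1% DMSO | incubation = 16-18 h cell attachment at 37 °C, then 6 h compound exposure | detection = Steady-Glo luminescence read | controls = tunicamycin 10 µg/mL and vehicle-only wells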
UPR CHOP act – activators of apoptotic arm of unfolded protein response (CHOP). 330,000 tested, 0.34% active. CHO-CHOP luciferase reporter, UPR activation, luminescence; percent of tunicamycin response over DMSO baseline. activation, % at 10 µM;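 active means at 10 µM dose, activation of 40% or more, normalized to positive control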;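 further: 100% = tunicamycin at 10 µg/mL and 0% = DMSO alone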
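Test system: CHO-CHOP cells, stable luciferase reporter of PERK-eIF2a-CHOP signalling | Quantity: 500 CHO-CHOP cells per well | Buffer or medium: F12 plus 10% serum | Compound dosing: 10 µM single point, 0.5% DMSO | Schedule: 6 h compound treatment, 37 °C | Signal: Luciferase luminescence | Control set: Tunicamycin high control, DMSO low control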
VLA-4 inh – inhibition in a human VLA-4 binding assay | P13612 | VLA-4 expressing cells, ligand binding flow cytometry | AID 2557 | 330,000 tested, 0.2% active | inhibition, % (about 7 µM as worked out from the volumes in the protocol); in the data active means inhibition above about 50%
Beta2AR agonist – agonists of human beta-2 adrenergic receptor inducing internalization; 340,000 tested, 0.43% active; P07550; Am2.2-beta2AR cells, FAP receptor internalization, flow cytometry; response, % (concentration not given with the values);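 active means response above a set limit, near 3 SD of response in nonfluorescent compounds, cut at about 42% in these data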
Target sequence (P07550 whole entry, looked up): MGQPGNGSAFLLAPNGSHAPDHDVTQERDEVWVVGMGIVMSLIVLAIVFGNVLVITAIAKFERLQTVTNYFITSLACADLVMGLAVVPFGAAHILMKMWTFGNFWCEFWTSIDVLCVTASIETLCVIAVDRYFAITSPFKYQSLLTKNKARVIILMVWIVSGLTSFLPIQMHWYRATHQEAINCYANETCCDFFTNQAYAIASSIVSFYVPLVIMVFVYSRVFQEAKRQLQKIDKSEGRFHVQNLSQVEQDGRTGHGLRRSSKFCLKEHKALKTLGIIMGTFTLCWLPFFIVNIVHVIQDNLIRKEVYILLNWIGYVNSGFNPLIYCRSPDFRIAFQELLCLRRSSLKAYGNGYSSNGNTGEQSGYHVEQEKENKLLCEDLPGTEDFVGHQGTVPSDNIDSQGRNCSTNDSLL
CHOP inh – inhibitors of CHOP induction in ER stress response; AID 2732; inhibition, % at 10 µM; 220,000 tested, 3.8% active; CHO-K1 CHOP-promoter luciferase, tunicamycin-induced, 15-18 h;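 active means compounds that reduced the stress-induced luciferase reporter signal by more than about 70% of percent inhibition, limit read from the data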;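 further: 0% = tunicamycin plus vehicle and 100% = wells without tunicamycin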
B2AR ag CP1 – agonists of human beta-2 adrenergic receptor; percent response (surface receptor), % at 10 µM; shares compounds with Beta2AR agonist; 1,100 tested, 25% active; Am2.2-beta2AR cells, FAP surface receptor, flow cytometry; stronger effect = lower value;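 active means surface receptor percent response at or below 58%, roughly 3 SD from nonfluorescent compounds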
FAP fluor counter – fluorescence artifact in beta-2AR agonist FAP counterscreen; shares compounds with Beta2AR agonist; Am2.2 cells, FAP fluorogen flow cytometry; stronger effect = lower value; calls only at 10 µM; 1,100 tested, under 10 active;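 active means percent response below a set limit in fluorescence channel 1 and below 50% in channel 8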
An asterisk follows results filed as active; i = inactive; x = no result shown. Only a selection was taken, and hits are over-represented in it overall.

SMILES | UPR XBP1 act | UPR CHOP act | VLA-4 inh | Beta2AR agonist | CHOP inh | B2AR ag CP1 | FAP fluor counter
Cc1ccc2c(c1)NC(=O)C(CC(=O)NCCCN1CCCCC1)O2 (stereo not drawn) | -1.4 | -0.9 | 7.1 | -1.6 | 14.4 | x | x
CCOC(=O)c1c(S(=O)(=O)NCc2ccco2)c(C)n(C)c1C | -5.6 | -0.1 | 13.2 | 0.2 | x | x | x
COc1ccc(-c2cc(=O)[nH]c(N3CCN(Cc4ccccc4)CC3)n2)cc1 | -0.2 | 3.0 | 2.0 | -1.6 | x | x | x
CCOC(=O)c1sc2nccc(N(C)C)c2c1N=CNOC | 1.3 | -2.7 | -10.4 | 3.5 | 26.9 | x | x
CC1=C(C(=O)Nc2ccc(C(=O)N3CCN(c4ccccc4F)CC3)cc2)SCCO1 | -8.1 | 0.8 | 3.1 | 72.9* | x | 21.1* | i
CN(C)S(=O)(=O)c1cccc(COC(=O)CCNC(=O)c2ccc([N+](=O)[O-])cc2)c1 | 1.0 | -1.9 | -0.5 | 1.4 | x | x | x
O=C(c1cc2c(ccc3ccccc32)o1)N1CCN(c2ncc(C(F)(F)F)cc2Cl)CC1 | -2.0 | 0.6 | 6.5 | 97.9* | 24.3 | 13.4* | i
CC(Oc1ccccc1)C(=O)N=C1SC2CS(=O)(=O)CC2N1c1ccccc1 (stereo not drawn) | -4.1 | -1.5 | -6.8 | -4.2 | x | x | x
O=c1[nH]c2ccccc2cc1CN(Cc1cccnc1)S(=O)(=O)c1ccc(Cl)cc1 | -0.4 | 1.7 | 4.8 | -9.0 | x | 153.2 | i
CC(=O)Nc1ccc(S(=O)(=O)N(Cc2cccnc2)Cc2cc3ccccc3[nH]c2=O)cc1 | 0.2 | -0.1 | -6.0 | 73.9* | x | 28.7* | i
COc1cc(OC)cc(C2C(C#N)=C(N)Oc3n[nH]c(-c4cccnc4)c32)c1 (stereo not drawn) | -3.5 | -1.6 | 1.6 | -6.1 | -10.7 | x | x
COc1ccc(OC)c(S(=O)(=O)N2CCCC(C(=O)NCc3cccnc3)C2)c1 (stereo not drawn) | -0.9 | 1.5 | -2.5 | 71.3* | x | 91.6 | i
NS(=O)(=O)c1ccc2nc(NC(=O)c3ccc4ncsc4c3)sc2c1 | -4.9 | 3.7 | 0.8 | 2.7 | x | x | x
COc1ccc(-n2c(SCC(=O)N3CCOCC3)nc3ccccc3c2=O)cc1 | -3.9 | 0.5 | -14.3 | -4.2 | x | x | x
CCCCOC(=O)c1nc(Cl)c(Cl)c(N)c1Cl | -0.1 | 4.4 | -5.6 | -12.6 | 5.7 | x | x
CCN(CC)CCCNc1ccc(-c2nnc(-c3ccc(OCC(C)C)cc3)o2)cn1 | 29.0 | 7.8 | 28.5 | 48.1* | x | 102.4 | i
COc1ccc(C2CC(c3ccccc3)=NN2c2ccc(S(N)(=O)=O)cc2)cc1 (stereo not drawn) | -2.4 | 3.0 | 7.1 | -0.7 | 5.5 | x | x
O=C(COc1ccc(Cl)cc1)NCCSCc1ccccc1Cl | -1.4 | -0.2 | 6.6 | 1.6 | 20.5 | x | x
CCCc1cc(=O)oc2cc(OCC(=O)NCCCn3ccnc3)c(Cl)cc12 | -2.0 | 2.5 | -0.7 | -28.6 | x | x | x
Cc1ccc(-n2nnnc2SCC(=O)NC2CC2)cc1C | -1.0 | 2.5 | -12.6 | -5.8 | x | x | x
COc1ccc(Cl)cc1C(=O)N1CCN(c2ccccn2)CC1 | 2.6 | -0.2 | 5.5 | 51.6* | 13.6 | 123.8 | i
Cc1cccc(OCCCC(=O)Nc2nccs2)c1C | -2.6 | 0.7 | 6.4 | -1.6 | 42.2 | x | x
COc1ccc(CC(=O)OCc2cc3cccc(C)c3[nH]c2=O)cc1 | -1.2 | -2.3 | 3.7 | -5.4 | 25.9 | x | x
COc1ccccc1Nc1nn2c(=O)c3ccc(C(=O)NCc4cccnc4)cc3nc2s1 | -1.9 | 1.6 | 4.1 | 55.1* | x | 97.4 | i
CC(OC(=O)c1ccc2c(c1)S(=O)(=O)c1ccccc1C2=O)C(N)=O (stereo not drawn) | 5.3 | 0.9 | 8.6 | -5.4 | x | x | x
SMILES | UPR XBP1 act | UPR CHOP act | VLA-4 inh | Beta2AR agonist | CHOP inh | B2AR ag CP1 | FAP fluor counter
CCOc1ccc2oc(C(=O)NCC(C)(C)CN(C)C)c(C)c2c1 | 2.3 | -0.1 | -10.2 | 55.4* | -9.0 | 102.8 | i
CC1CCCN(C(=O)C(C)Sc2nc(-c3ccccc3)cc(C(F)(F)F)n2)C1 (stereo not drawn) | -1.2 | 0.4 | 16.6 | 15.2 | 34.1 | 66.9 | i
CCC(C)(C)NC(=O)C(c1ccc(OC)cc1)N(Cc1ccccc1)C(=O)CCC(=O)Nc1cc(C)on1 (stereo not drawn) | 0.3 | -0.3 | -2.2 | 61.8* | x | 108.5 | i
CC(=O)c1cccc(NC(=O)COc2ccc(S(=O)(=O)N3CCCCC3)cc2)c1 | -5.5 | -1.6 | 1.6 | 2.1 | -0.7 | 112.6 | i
COc1cccc(NC(=O)CN(C)C(=O)c2ccc3[nH]c4c(c3c2)CC(C)CC4)c1 (stereo not drawn) | -3.1 | -0.3 | x | 0.4 | x | x | x
C=CCOc1cccc(C2/C(=C(\O)c3ccc4c(c3)OCCO4)C(=O)C(=O)N2CCN2CCOCC2)c1 (stereo not drawn) | -1.6 | 1.8 | 13.9 | 9.7 | x | x | x
COc1ccccc1CNC(=O)CN1CCN(c2ccc(C(C)=O)cc2)CC1 | -5.2 | -1.2 | 1.8 | 54.2* | x | 118.0 | i
COc1ccc(-c2cc(C(F)(F)F)nc(NCc3cccs3)n2)cc1 | -1.3 | 1.1 | 2.3 | -3.5 | 17.6 | x | x
CCSc1nc2ccccc2n1C(=O)c1ccc(S(=O)(=O)N2CCCCCC2)cc1 | -1.5 | 1.2 | -6.4 | 52.8* | 1.4 | 56.6* | i
Cc1ccc(NC(=O)c2ncn(CCCNCCCc3ccccc3)n2)cc1C | x | x | x | 42.0* | x | 130.1 | i
CCC1(c2ccccc2)NC(=O)N(CC(=O)N(C)Cc2c(F)cccc2Cl)C1=O (stereo not drawn) | -3.0 | 2.2 | 0.6 | 82.4* | x | 101.0 | i
CC(C)(C(=O)O)c1ccc(C(O)CCCN2CCC(C(O)(c3ccccc3)c3ccccc3)CC2)cc1 (stereo not drawn) | -4.8 | 0.1 | -3.0 | -3.1 | -12.4 | 81.6 | i
C/C(=N\NC(=O)c1ccc(F)cc1)c1ccc(NC(=O)Cc2ccccc2)cc1 | 1.2 | 1.9 | 9.3 | -5.5 | x | x | x
CN(C)c1nc(N/N=C/c2c[nH]c3ccccc23)nc(N2CCOCC2)n1 | -0.5 | 4.1 | 15.8 | 15.5 | -30.0 | x | x
Cc1cc(NC(=O)CCC(=O)N(CC(=O)NC2CCCC2)c2ccc(C(C)C)cc2)no1 | -0.8 | 0.8 | -1.6 | -5.2 | x | x | x
O=[n+]1c2c(n([O-])c3cc(F)c(N4CCCC4)cc31)CCCC2 | 4.9 | 2.1 | -4.1 | 2.7 | 15.8 | x | x
Cc1ccc(NC(=O)c2ccc(N3CCOCC3)c([N+](=O)[O-])c2)cc1S(=O)(=O)N1CCOCC1 | 1.9 | -0.6 | 0.0 | 48.8* | 22.5 | 20.2* | i
C[C@@H](NC(=O)[C@@H]1Cc2ccccc2CN1)C(=O)NCc1ccco1 | -1.9 | -0.5 | 5.6 | 2.6 | x | x | x
COc1cccc(NC(=O)CN(C)C(C)C(=O)NC(=O)NC2CCCCC2)c1 (stereo not drawn) | -4.7 | 0.2 | -23.0 | -5.6 | x | x | x
Cc1nn(-c2ccccc2)c(C)c1/C=N/n1c(-c2ccncc2)n[nH]c1=S | 2.0 | 0.9 | -3.4 | -8.2 | 4.7 | x | x
COc1ccccc1C(=O)Oc1ccc2ccc(=O)oc2c1 | 2.1 | 1.8 | -14.1 | 8.4 | x | x | x
